High-throughput results deposited in PubChem by several laboratories.
Neddylation inh: cullin neddylation inhibition; AID 651699; inhibition, % at 25 µM; P61081+Q13564; TR-FRET cullin neddylation, biochemical; hit rate 0.58% among 360,000; in the data active means inhibition above about 36%
Target sequence (P61081 whole entry, looked up): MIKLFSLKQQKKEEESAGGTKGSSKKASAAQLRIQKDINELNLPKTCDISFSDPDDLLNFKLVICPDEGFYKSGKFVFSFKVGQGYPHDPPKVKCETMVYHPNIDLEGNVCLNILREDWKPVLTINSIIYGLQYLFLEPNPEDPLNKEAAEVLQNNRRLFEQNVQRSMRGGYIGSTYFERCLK
Target sequence (Q13564 whole entry, looked up): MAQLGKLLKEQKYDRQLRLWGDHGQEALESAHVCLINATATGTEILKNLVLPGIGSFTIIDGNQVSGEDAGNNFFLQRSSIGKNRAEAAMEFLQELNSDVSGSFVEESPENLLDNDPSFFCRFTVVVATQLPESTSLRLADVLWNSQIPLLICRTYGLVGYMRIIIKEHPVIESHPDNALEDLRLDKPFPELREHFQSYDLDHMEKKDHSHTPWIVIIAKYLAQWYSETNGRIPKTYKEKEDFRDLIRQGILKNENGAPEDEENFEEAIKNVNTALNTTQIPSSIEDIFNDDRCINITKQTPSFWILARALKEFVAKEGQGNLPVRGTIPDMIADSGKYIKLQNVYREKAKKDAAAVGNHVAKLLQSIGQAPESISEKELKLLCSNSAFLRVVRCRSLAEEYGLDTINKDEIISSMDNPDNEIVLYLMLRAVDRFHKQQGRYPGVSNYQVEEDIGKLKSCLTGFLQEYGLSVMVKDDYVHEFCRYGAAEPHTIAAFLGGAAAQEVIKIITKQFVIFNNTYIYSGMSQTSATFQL
HKDC1 inh: inhibitors of human hexokinase HKDC1; hit rate 0.16% among 340,000; inhibition, % at 20 µM; Q2TB90; recombinant HKDC1, G6PDH/diaphorase resazurin coupled fluorescence; AID 493160;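 active means inhibition above about 35% when tested at 20 µM, limit read from the data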
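Test system: recombinant HKDC1 (HK5) hexokinase enzyme, produced in-house / Doses: 20 µM test compound, 1% DMSO / Timing: 90 min, room temperature / Detection: G6PDH/diaphorase-coupled fluorescence, 1 mM NADP, 100 µM resazurin, 525/613 nm / Control set: DMSO wells with and without enzyme mix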
PfGluPho inh: PfG6PD (Plasmodium falciparum) enzyme inhibition | PfGluPho enzyme, NADPH resazurin-diaphorase fluorescence | inhibition, % at 20 µM | hit rate 0.78% among 350,000 | AID 504690;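 active means inhibition reaching at least a set limit at 20 µM in the primary screen, cut at about 59% in these data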
PfM18AAP inh-1: blocks P. falciparum M18 aspartyl aminopeptidase. recombinant PfM18AAP, H-Glu-NHMec fluorogenic cleavage. inhibition, % at 7.35 µM. hit rate 1.2% among 290,000. AID 1822;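 active means inhibition above the campaign mean inhibition over all tested compounds plus 3 SD, cut at about 28% in these data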
PfM18AAP inh-2: confirmation of Plasmodium falciparum M18 aspartyl aminopeptidase inhibitors. shares compounds with PfM18AAP inh-1. recombinant PfM18AAP, H-Glu-NHMec fluorogenic cleavage. inhibition, % at 7.35 µM. hit rate 28% among 2,400. AID 2170;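 active means mean inhibition over replicate wells above the hit cutoff set for the earlier primary screen, cut at about 29% in these data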
CTSL1 confirm: Cathepsin L (human) inhibition, confirmation | shares compounds with PfM18AAP inh-1 | purified cathepsin L1, Z-Leu-Arg-MCA fluorescence | inhibition, % at 5.96 µM | 2,400 tested, under 10 active | AID 2178;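 active means average inhibition across replicates above the hit cutoff set in the earlier primary screen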
Of the large screens only hits and unclear results are named; the others gave an inactive call (follow-up assays come after a bar, where shown). This is a sample that favours compounds with a hit; in the whole collection about 2.2% have one here.

CCN(C(=O)COC(=O)CCC(=O)c1ccccc1)c1c(N)n(Cc2ccccc2)c(=O)[nH]c1=O	none (no result: PfM18AAP inh-1)
Nc1ccc2nc3c(=O)n(CCc4ccccc4)c(=O)[nH]c3nc2c1	none
CCN1CCC2(CC1)C(C#N)=C(N)Oc1c2sc2nc(C)cc(C)c12	PfM18AAP inh-1 33.3 | PfM18AAP inh-2 inactive | CTSL1 confirm inactive
O=C(CSc1nn(-c2ccccc2)c(=S)s1)Nn1cnnc1	PfM18AAP inh-1 53.3 | PfM18AAP inh-2 73.4 | CTSL1 confirm inactive
COc1cc(OC)cc(-c2c(C#Cc3ccsc3)c3cc(-c4ccc5c(c4)OCCO5)ccc3n2C)c1	none (not shown: Neddylation inh, PfM18AAP inh-1)
O=C(NNC(=O)c1cccs1)Nc1cccc(Cl)c1	PfM18AAP inh-1 60.3 | PfM18AAP inh-2 inactive | CTSL1 confirm inactive
Cc1ccc(C(=S)N2CCN(Cc3ccccc3)CC2)s1	PfM18AAP inh-1 35 | PfM18AAP inh-2 inactive | CTSL1 confirm inactive
O=C(Nn1cnnc1)c1csc2ccccc12	PfM18AAP inh-1 72 | PfM18AAP inh-2 73 | CTSL1 confirm inactive
CC(=O)Nc1nonc1NC(=O)CSc1ncn[nH]1	PfM18AAP inh-1 48 | PfM18AAP inh-2 40 | CTSL1 confirm inactive
Cc1ccc(Cc2c(-c3ccccc3)nc3cc(C)ccn23)cc1	none (no result: HKDC1 inh, PfM18AAP inh-1)
O=C(NNc1cc(Cl)cc(Cl)c1)c1cccs1	PfM18AAP inh-1 37.0 | PfM18AAP inh-2 32.8 | CTSL1 confirm inactive
O=C1CSC(=S)N1/N=C/c1cccnc1	PfM18AAP inh-1 35 | PfM18AAP inh-2 inactive | CTSL1 confirm inactive
O=C(CSc1ncn[nH]1)Nc1ccc([N+](=O)[O-])cc1Br	PfM18AAP inh-1 67 | PfM18AAP inh-2 79 | CTSL1 confirm inactive
O=C(c1cccc(Cl)c1)C1CCCN(S(=O)(=O)c2ccccc2)C1 (stereo unspecified)	none
CN(C)c1ccc(/C=N/N=C2/SC(CC(=O)O)C(=O)N2c2ccc(O)cc2)cc1 (stereo unspecified)	none (not shown: Neddylation inh)
Cc1ccccc1/C=N/N1C(=O)CSC1=S	PfM18AAP inh-1 35 | PfM18AAP inh-2 inactive | CTSL1 confirm inactive
Cc1cc(C)cc(NC(=O)NNC(=O)c2cc3occc3[nH]2)c1	PfM18AAP inh-1 55.6 | PfM18AAP inh-2 inactive | CTSL1 confirm inactive
Cc1ccc(-c2ccc3nnc(SCC(=O)NCC4CCCO4)n3n2)cc1 (stereo unspecified)	none
Cc1nc(Nc2ccc(S(N)(=O)=O)cc2)sc1-c1ccccc1	none
COc1ccccc1COC(=O)C(NC(=O)c1ccc(C)cc1)C(C)C (stereo unspecified)	none (no result: PfM18AAP inh-1)
C/C(CC(=O)Nc1ccc2ccccc2c1)=N\NC(=O)c1cnccn1	none
Cc1ccc(C(=O)N2Cc3ccccc3CC2C(=O)O)cc1 (stereo unspecified)	none
O=C(/C=C/c1ccccc1)Nc1ncn[nH]1	PfM18AAP inh-1 44.6 | PfM18AAP inh-2 47.5 | CTSL1 confirm inactive
O=C(c1ccc([N+](=O)[O-])cc1)N1CCN(C(=O)c2ccco2)CC1	none
COc1c(Cl)cc(C(=O)NN)cc1Cl	none
CCOC(=O)/C(=N/Nc1ccc(Br)cc1)N1CC(C)OC(C)C1 (stereo unspecified)	none (no result: PfM18AAP inh-1)
O=C(Cn1cc(F)c(=O)[nH]c1=O)c1ccco1	none (no result: HKDC1 inh, PfM18AAP inh-1)
Cc1nc(C)c(C(=O)NNC(=O)Nc2ccc(Cl)cc2)s1	PfM18AAP inh-1 54.9 | PfM18AAP inh-2 inactive | CTSL1 confirm inactive
Oc1ccc(C(=S)N2CCCC2)cc1	PfM18AAP inh-1 33 | PfM18AAP inh-2 inactive | CTSL1 confirm inactive
CCN(CCCNC(=O)CN1C(=O)COc2ccccc21)c1cccc(C)c1	PfM18AAP inh-1 49.2 | PfM18AAP inh-2 inactive | CTSL1 confirm inactive
CSc1ncc(C(=O)Nc2cccnc2)c(C(F)(F)F)n1	none
CCN(C(=O)COC(=O)c1ncc(Cl)c(Cl)c1Cl)c1c(N)n(Cc2ccccc2)c(=O)[nH]c1=O	none (no result: PfM18AAP inh-1)
Cc1ccccc1NS(=O)(=O)c1ccc(OCC(=O)NCc2ccco2)cc1	none
CCCn1cnc2c(=S)nc(N)[nH]c21	PfM18AAP inh-1 57.3 | PfM18AAP inh-2 inactive | CTSL1 confirm inactive
Cc1ccc(C)c(NC(=O)CN(C)C(=O)CN2C(=O)C3CCCCC3C2=O)c1 (stereo unspecified)	none (no result: PfM18AAP inh-1)
O=C(CSc1ccc2ccccc2c1)Nn1cnnc1	PfM18AAP inh-1 65 | PfM18AAP inh-2 51 | CTSL1 confirm inactive
O=C(c1ccc(SCc2ccco2)c([N+](=O)[O-])c1)N1CCOCC1	PfM18AAP inh-1 34.5 | PfM18AAP inh-2 inactive | CTSL1 confirm inactive
O=C(/C=C/c1ccccc1)Nn1cnnc1	PfM18AAP inh-1 80.3 | PfM18AAP inh-2 70.0 | CTSL1 confirm inactive
Cn1c(SCC(=O)N2CCCC2)nnc1-c1ccc(S(=O)(=O)N2CCCC2)cc1	none
COc1ccc(CCNC(=O)[C@H](CC(C)C)NC(=O)N2CCn3c2nc2ccccc23)cc1OC	none
O=C(Cc1ccccc1[N+](=O)[O-])NCC1(c2cccc3c2OCO3)OCCO1	none (no result: PfM18AAP inh-1)
CCCCn1cnc2c(=S)nc(N)[nH]c21	PfM18AAP inh-1 39.7 | PfM18AAP inh-2 inactive | CTSL1 confirm inactive
C/C(=N/Nc1nc(-c2ccccc2)cc(-c2ccc(F)cc2)n1)c1cccc(N)c1	PfM18AAP inh-1 36.0 | PfM18AAP inh-2 inactive | CTSL1 confirm inactive
Cc1n[nH]c(=S)n(/N=C/c2cccc([N+](=O)[O-])c2)c1=O	none
CCOc1cc(/C=N/Nc2nnc(C)n2N)ccc1OC(C)=O	PfM18AAP inh-1 33.5 | PfM18AAP inh-2 inactive | CTSL1 confirm inactive
Cc1cccc(C(=O)NNC(=O)c2c(-c3ccccc3Cl)noc2C)c1O	PfM18AAP inh-1 39 | PfM18AAP inh-2 inactive | CTSL1 confirm inactive
Cc1ccc(C2Oc3ccccc3C3=C2C(c2cccs2)n2ncnc2N3)cc1 (stereo unspecified)	none
Oc1ccc(-c2csc(Nc3ncccn3)n2)cc1O	PfM18AAP inh-1 64.7 | PfM18AAP inh-2 53.3 | CTSL1 confirm inactive
CC1C/C(=N/N2C(=O)CSC2=S)CC(C)(C)C1 (stereo unspecified)	PfM18AAP inh-1 38 | PfM18AAP inh-2 inactive | CTSL1 confirm inactive
CCOC(=O)CNC(=O)Cc1ccc(OC)cc1	none
Cc1nc(-c2ccc(F)cc2)c(CC(=O)Nc2ccc(C)c(S(=O)(=O)N3CCOCC3)c2)s1	none
Cc1cc(C)c2c(N)c(C(=O)NNC(=O)c3ccccc3)sc2n1	PfM18AAP inh-1 43.6 (not shown: Neddylation inh) | PfM18AAP inh-2 inactive | CTSL1 confirm inactive
COc1cccc(-c2c(C(=O)N/N=C/c3ccncc3)nnn2-c2nonc2N)c1	none
NCCc1ccc(O)c(O)c1	PfM18AAP inh-1 73 | PfM18AAP inh-2 66 | CTSL1 confirm inactive
CC1CC(C)CN(S(=O)(=O)c2ccc(NN)nc2)C1 (stereo unspecified)	PfM18AAP inh-1 45.9 | PfM18AAP inh-2 33.4 | CTSL1 confirm inactive
CC(=O)c1ccc(Sc2ccccc2N)c([N+](=O)[O-])c1	none
COc1ccc(Cl)cc1NC(=O)C/C(C)=N/NC(=O)C(=O)NCc1ccccc1	none
Cc1cc(Nc2ccccc2)c2c([N+](=O)[O-])cc(C)c(C)c2n1	none
O=C(NNc1ccc(Cl)cc1)c1cccs1	PfM18AAP inh-1 44.5 | PfM18AAP inh-2 inactive | CTSL1 confirm inactive
CN(C)c1cccc(C(=O)n2cc(C(=O)c3cc(F)ccc3O)cn2)c1	PfM18AAP inh-1 53.0 (not shown: Neddylation inh) | PfM18AAP inh-2 inactive | CTSL1 confirm inactive
CCCCn1c(N)c(N(CC(C)C)C(=O)c2ccc(Br)s2)c(=O)[nH]c1=O	none
CCc1nnc(NC(=O)CSc2nnc(-c3ccccc3O)o2)s1	PfM18AAP inh-1 34.3 | PfM18AAP inh-2 inactive | CTSL1 confirm inactive
Cc1cccnc1Nc1nc(-c2ccc(O)cc2)cs1	PfM18AAP inh-1 34 | PfM18AAP inh-2 30 | CTSL1 confirm inactive
